Results on three substances are retold here after article PMC6857568 (Molecular Biology of the Cell, 2019).

In data set [1] the test system is depolymerizing microtubule plus ends / intersecting microtubules. Nature of the data set: Outcome of depolymerizing plus end crossing an intersecting microtubule. The data set is classed as biochemical, pig. The note with it: for pulling events (in words): 50 or 100 nM (starPEG-(KA7)4-TAMRA); for pick-up of tubulin aggregates tracking depolymerizing plus ends: dynamic microtubule assay. Summed up: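 Peptide was present in the dynamic-seed assay (14 µM Alexa 647 tubulin, GTP, 35°C). Dual-color time-lapse ran at one frame per 3 s. Peptide intensity at a crossing was the background-corrected integrated intensity of a five-pixel circle, taken in the frame where the depolymerizing plus end crossed the intersecting microtubule. Multiple-peak Gaussian fitting was used.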

The test system of data set [2] is Alexa 647–labeled tubulin. Nature of the data set: Spontaneous microtubule nucleation assay. Format: biochemical, pig. The note with it: 100 nM, 5 min, 35°C; for microtubules nucleated de novo: ± SD, MOCK 0.6 ± 0.4.
Data set [3] relates to taxol-stabilized Atto647N-labeled microtubules. Nature of the data set: Microtubule-binding by TIRF microscopy on taxol-stabilized microtubules. Set-up: species or system pig.
The test system of data set [4] is dynamic Alexa 647–labeled microtubules. Nature of the data set: Bundling of dynamic microtubules. The data set is classed as biochemical, pig. The settings on record: 50 or 100 nM starPEG-(KA7)4-TAMRA; 50 nM starPEG-(DA7)4-TAMRA; 35°C. Summed up: (§1)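 Dynamic assay: biotinylated GMP-CPP pig tubulin seeds were bound to anti-biotin antibody, then given 14 µM Alexa 647 tubulin with 1 mM GTP, methylcellulose, casein and oxygen scavenger in PIPES pH 6.8. Peptide was present at the stated concentrations, at 35°C for up to 30 min. Dual-color time-lapse was one frame per 3 s; kymographs were analyzed manually.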

The test system is the same in data set [5]. Nature of the data set: Microtubule dynamics. The settings on record: vs MOCK. Format: biochemical, pig.
Data set [6] shares this test system. Nature of the data set: Tracking of microtubule ends on dynamic microtubules. Format: biochemical, pig. The gist of the method: as §1
The test system of data set [7] is taxol-stabilized ATTO 647N-labeled microtubules. Nature of the data set: Single-molecule diffusion and track-switching on the microtubule lattice. Format: binding, pig. Summed up:
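Peptide at 1 nM was imaged on taxol microtubules at 25°C in BRB80. Recordings were 5-min continuous streams at 100-ms exposure (532 nm). Single molecules were tracked automatically (minimum 5 frames, maximum 3-frame break) and checked against kymographs. D came from MSD linear regression and from a covariance-based estimator weighted by trajectory length.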

In data set [8] the test system is overlaps of taxol-stabilized microtubules. Nature of the data set: Accumulation in overlaps of taxol-stabilized microtubules. Format: binding, pig.
The subject of data set [9] is subtilisin-treated GMP-CPP/taxol double-stabilized microtubules. Nature of the data set: Binding to subtilisin-treated. Further details: species or system pig. The note with it: C-termini removed. Summed up:
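GMP-CPP microtubules were digested with 200 µg/ml subtilisin A in BRB80 plus 10 µM taxol for 1 h at 30°C, then stopped with 10 mM PMSF. Digestion was checked by SDS-PAGE. Brightly labeled (1:4) digested and dimly labeled (1:20) undigested microtubules shared one channel. Peptide binding was imaged by TIRF at 25°C in the stabilized-microtubule buffer.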

Data set [10] has as its system rat kinesin-1 (rKin430-GFP). Nature of the data set: Kinesin-1 stepping. The data set is classed as biochemical. The settings on record: 5 and 25 nM. Summed up: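 GFP-tagged truncated rat kinesin-1 (1–430) ran on antibody-bound taxol microtubules with 1 mM ATP and peptide, at 25°C. Movies were 5 min at 100-ms exposure (488 nm), with a peptide snapshot beforehand. Landing rate, velocity, dwell time and run length were scored manually from kymographs. Gaussian and log-normal fits were applied; half-maxima of cumulative plots were reported.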

In data set [11] the test system is depolymerizing microtubule plus ends / intersecting microtubules. Nature of the data set: Bending forces of pulled microtubules during pulling events. The data set is classed as biochemical, pig. The note with it: beam equation, deflection angle ≤30°, corrected force, mean ± SD, N = 11.
The target of data set [12] is Atto647N-labeled microtubules of pig brain tubulin (pig) (UniProt Q2XVP4). Nature of the data set: TIRF microscopy binding assay.
[13] abbreviates: average, n = 19 tracking events, 35°C.

Turning to starPEG-(DA7)4-TAMRA, in data set [1], the “pulling events (in words)” value was “none” and the “pick-up of tubulin aggregates tracking depolymerizing plus ends” value was “not evident”. Also, the “microtubules nucleated de novo” value in data set [2] was 0.8 ± 1.0 MT per minute and field of view. Further, the microtubule binding entry in [3] (high nanomolar concentrations (i.e., >250 nM), charge-inverted control) is recorded as “does not show any microtubule binding”. Further, the microtubule bundling result in data set [4] is on record as “not in the presence of 50 nM starPEG-(DA7)4-TAMRA”. Further, the “effect on microtubule dynamics (in words)” value in data set [5] (50 nM) is given as “do not change microtubule dynamics compared with MOCK control”.
For starPEG-(KA7)4-TAMRA, in [1], the “pulling events (in words)” value was “frequent pulling events”; the “pick-up of tubulin aggregates tracking depolymerizing plus ends” value was “eventually picked up surface-associated tubulin aggregates that started to diffuse along the microtubule lattice and tracked depolymerizing plus ends”. Further, in [2], the “microtubule nucleation (in words)” value is “robust nucleation is evident”; the “microtubules nucleated de novo” value is 9 ± 2.5 MT per minute and field of view. Further, the “saturation of microtubule binding” value in [3] (taxol-stabilized microtubules, BRB80, 25°C) is about 200 nM. Further, the “tracking of growing microtubule plus end” value in data set [6] (after rescue event) was “unable to track the growing microtubule plus end”. Further, in [6] (setting [13]), the “microtubule shortening during tracked depolymerization events” value was about 60% and the “microtubule-bound intensity lost during one depolymerization event” value was about 30%. Besides, in [6] (dynamic microtubules), the minus-end tracking entry was “could not observe any minus-end-tracking event”. Moreover, the “concentration on remaining microtubule lattice by end-tracking” value in data set [6] (normalized intensity / normalized length) is reported as “about twofold”. The “diffusion coefficient (overall)” value in data set [7] (25°C, BRB80) is about 0.3 µm^2s^–1. The “diffusion coefficient D (MSD)” value in [7] (mean square displacement, linear regression, mean ± SEM, N = 998, 1 nM, 25°C, BRB80) was determined as 0.33 ± 0.04 µm^2s^–1. Further, the “track-switching at microtubule intersections” value in data set [7] (single molecules, taxol-stabilized microtubules) is “able to switch their microtubule track at microtubule–microtubule intersections”. Further, in data set [8] (low density (5 nM)), the “accumulation in microtubule overlaps (in words)” value was “preferentially binds to or accumulates in overlaps of taxol-stabilized microtubules”. The “accumulation in microtubule overlaps (in words)” value in [8] (near a half-saturating concentration (25 nM)) was “this effect is lost”. In [9], the “effect of subtilisin protease treatment on microtubule binding” value is recorded as “completely abolishes microtubule binding”. In addition, in data set [10], the “effect on kinesin-1 dwell time (in words)” value was “does not significantly affect the motor’s average dwell time”, the “effect on kinesin-1 landing rate (in words)” value is on record as “significantly decreases the landing rate of kinesin-1 in a concentration-dependent manner”, the “effect on kinesin-1 run length (in words)” value was “nor the average motor run length” and the “effect on kinesin-1 velocity (in words)” value is recorded as “slightly increased”. Further, the microtubule bundling result in [4] is “pronounced microtubule bundling”. Besides, the “effect on rescue frequency (in words)” value in [5] (50 and 100 nM) was 100 nM but not 50 nM starPEG-(KA7)4-TAMRA significantly reduces the rescue frequency. The “effect on growth velocity (in words)” value in data set [5] (50 or 100 nM) is on record as “increases the growth velocity significantly”. For the same substance, in data set [11], the “bending force during pulling events (mean)” value turned out to be 4.2 ± 2.7 pN.
In data set [12], starPEG-(KA7)4-TAMRA (designed binder) showed a Kd of 30 nM and a concentration at which saturation is reached of 200 nM.

A word on the Kd: it is a measure of binding affinity in units of concentration. A higher Kd goes with a looser complex.
